From PMC10125337 (ACS Bio & Med Chem Au, 2023)
Where a SMILES comes first, the peptide text is derived from it. Where no end group is shown, it is not given here. [ ]: non-standard residue; d: D form.

Assays:
Aβ42 peptide [1] = biological target: T1, Aβ42 peptide (Homo sapiens, UniProt P05067); assay: ThT fluorescence assay of Aβ42 aggregation inhibition; assay type: biochemical; settings: 72 h, 37 °C; for inhibition of Aβ42 aggregation (ThT assay): peptide 5 µM + Aβ42 5 µM; for inhibition of Aβ42 peptide aggregation (ThT assay): peptide 160 µM + Aβ42 5 µM
T1 sequence (P05067 672-713): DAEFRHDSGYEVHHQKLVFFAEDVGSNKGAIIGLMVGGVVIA

[2] = system: Aβ42-induced apoptosis in PC-12-derived neurons; assay: Apoptosis assay; assay type: cell-based, rat; settings: Aβ42 10 µM + NT peptide 10 µM, 24 h, n = 3
Aβ42 peptide [3] = biological target: T1, Aβ42 peptide; assay: FTIR spectroscopy of β-sheet content; settings: Aβ42 20 µM + peptide 20 µM, PBS pH 7.4, 37 °C, 7 days; β-sheet 1610–1640, α-helix 1640–1660 cm^–1
Serum stability = assay type: in vitro ADME; settings: human, 50% human serum
Method in brief: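 Test peptide at 150 μM final in 50% human serum, 37 °C. Aliquots were taken at 0, 6, 12, 24, 48 and 72 h and mixed 1:1 with acetonitrile to precipitate serum proteins. Samples were held 30 min at 4 °C, then centrifuged at 10,000 rpm for 30 min at 4 °C. The supernatant was analysed by RP-HPLC for percentage of intact peptide. Compound-free serum served as blank.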

Aβ42 peptide [4] = biological target: T1, Aβ42 peptide; assay: HR-TEM of fibril formation; settings: for Aβ42 fibril structure after coincubation (HR-TEM): Aβ42 coincubated with peptide at 37 °C for 7 days; for fibril formation of the peptide incubated alone (HR-TEM): 7 days, 37 °C
MTT cell viability = assay type: cell-based; settings: rat, NGF-differentiated PC-12-derived neurons
Method in brief: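 PC-12 cells seeded at 1×10^4/well and grown 24 h at 37 °C, 5% CO2. At 50–60% confluence they were differentiated with 100 ng/mL NGF in DMEM with reduced horse serum. Test peptide (5–160 μM) was added for 24 h. MTT (5 mg/mL in PBS) was added for 4 h at 37 °C, and formazan was dissolved in DMSO/methanol 1:1. A570 was read; viability = (treated − blank)/(control − blank) × 100.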

[5] = biological target: amyloid beta (1–42) peptide (human); assay: ITC
Chain of amyloid beta (1–42) peptide (human) (P05067 672-713): as above

Molecule	inhibition of Aβ42 aggregation (ThT assay) (Aβ42 peptide [1])	apoptotic cells (PI fluorescence intensity) [2]	remaining at 72 h, 150 μM (Serum stability)	Aβ42 fibril structure after coincubation (HR-TEM) (Aβ42 peptide [4])	fibril formation of the peptide incubated alone (HR-TEM) (Aβ42 peptide [4])	inhibition of Aβ42 peptide aggregation (ThT assay) (Aβ42 peptide [1])	viability at 24 h, 160 µM (MTT cell viability)	Ka [5]	further results
CC(C)C[C@@H](NC(=O)[C@H](N)CCCCN)C(=O)N[C@@H](C(=O)N[C@H](Cc1ccccc1)C(=O)N[C@H](Cc1ccccc1)C(N)=O)C(C)C [NT-15, reference compound]	41.87%								
CC(C)C[C@@H](NC(=O)[C@H](N)CCCCN)C(=O)N[C@H](CC(C)C)C(=O)N[C@H](Cc1ccccc1)C(=O)N[C@H](Cc1ccccc1)C(=O)N[C@H](C)C(N)=O [NT-02] (H-[dK][dL][dL][dF][dF][dA]-NH2)	57.61%	2.84 fold	95.5%	Absence of the fibril structure	no fibril formation was observed	about 78.96%			FTIR C=O amide peak of Aβ42 treated with peptide (Aβ42 peptide [3]): 1642.76 cm^–1
CC(C)C[C@@H](N)C(=O)N[C@H](CC(C)C)C(=O)N[C@H](Cc1ccccc1)C(=O)N[C@H](Cc1ccccc1)C(=O)N[C@H](C)C(N)=O [NT-06] (H-[dL][dL][dF][dF][dA]-NH2)							71.7%		
CC(C)C[C@@H](N)C(=O)N[C@H](Cc1ccccc1)C(=O)N[C@H](Cc1ccccc1)C(=O)N[C@H](C)C(=O)N[C@H](CCC(=O)O)C(N)=O [NT-08] (H-[dL][dF][dF][dA][dE]-NH2)							50.1%		
CC(C)C[C@@H](N)C(=O)N1CCC[C@@H]1C(=O)N[C@H](Cc1ccccc1)C(=O)N[C@H](Cc1ccccc1)C(=O)N[C@H](C)C(=O)N[C@H](CCC(=O)O)C(N)=O [NT-13] (H-[dL][dP][dF][dF][dA][dE]-NH2)	48.41%	4.13 fold	90.4%	Absence of the fibril structure	no fibril formation was observed	~79.88%			FTIR C=O amide peak of Aβ42 treated with peptide (Aβ42 peptide [3]): 1645.94 cm^–1
CC(C)C[C@@H](NC(=O)[C@H](N)CCCCN)C(=O)N[C@H](CC(C)C)C(=O)N[C@H](Cc1ccccc1)C(=O)N[C@H](Cc1ccccc1)C(N)=O [NT-03] (H-[dK][dL][dL][dF][dF]-NH2)	54.26%	6.21 fold	91.6%	Absence of the fibril structure	no fibril formation was observed	~80.63%			
CC(C)C[C@@H](N)C(=O)N[C@H](CC(C)C)C(=O)N[C@H](Cc1ccccc1)C(=O)N[C@H](Cc1ccccc1)C(N)=O [NT-07] (H-[dL][dL][dF][dF]-NH2)							42.5%		
[dK][dL][dL][dF][dF][dA]-NH2 (N-terminus assumed; SMILES CC(C)C[C@@H](NC(=O)[C@H](N)CCCCN)C(=O)N[C@H](CC(C)C)C(=O)N[C@H](Cc1ccccc1)C(=O)N[C@H](Cc1ccccc1)C(=O)N[C@H](C)C(N)=O) [NT-02]								2.25e+06 M⁻¹	
[dK][dL][dL][dF][dF]-NH2 (N-terminus assumed; SMILES CC(C)C[C@@H](NC(=O)[C@H](N)CCCCN)C(=O)N[C@H](CC(C)C)C(=O)N[C@H](Cc1ccccc1)C(=O)N[C@H](Cc1ccccc1)C(N)=O) [NT-03]								3.47e+06 M⁻¹	
[dL][dP][dF][dF][dA][dE]-NH2 (N-terminus assumed; SMILES CC(C)C[C@@H](N)C(=O)N1CCC[C@@H]1C(=O)N[C@H](Cc1ccccc1)C(=O)N[C@H](Cc1ccccc1)C(=O)N[C@H](C)C(=O)N[C@H](CCC(=O)O)C(N)=O) [NT-13]								142000 M⁻¹	
